Measurements as given in ChEMBL document CHEMBL4330143, “Maximizing ER-α Degradation Maximizes Activity in a Tamoxifen-Resistant Breast Cancer Model: Identification of GDC-0927” (ACS Med Chem Lett, 2019).
pIC50: −log10 of the molar value. Calls of active or inactive are those of the source. The calls are words filed in the database; no cut-off is given here.

What was measured:
Estrogen receptor = molecular target: T1, Estrogen receptor (Homo sapiens, UniProt P03372); assay: Induction of ERalpha degradation in human MCF7 cells assessed as decrease in ERalpha protein level after 4 hrs by InCell Western assay; format: cell-based
T1 sequence (P03372 whole entry): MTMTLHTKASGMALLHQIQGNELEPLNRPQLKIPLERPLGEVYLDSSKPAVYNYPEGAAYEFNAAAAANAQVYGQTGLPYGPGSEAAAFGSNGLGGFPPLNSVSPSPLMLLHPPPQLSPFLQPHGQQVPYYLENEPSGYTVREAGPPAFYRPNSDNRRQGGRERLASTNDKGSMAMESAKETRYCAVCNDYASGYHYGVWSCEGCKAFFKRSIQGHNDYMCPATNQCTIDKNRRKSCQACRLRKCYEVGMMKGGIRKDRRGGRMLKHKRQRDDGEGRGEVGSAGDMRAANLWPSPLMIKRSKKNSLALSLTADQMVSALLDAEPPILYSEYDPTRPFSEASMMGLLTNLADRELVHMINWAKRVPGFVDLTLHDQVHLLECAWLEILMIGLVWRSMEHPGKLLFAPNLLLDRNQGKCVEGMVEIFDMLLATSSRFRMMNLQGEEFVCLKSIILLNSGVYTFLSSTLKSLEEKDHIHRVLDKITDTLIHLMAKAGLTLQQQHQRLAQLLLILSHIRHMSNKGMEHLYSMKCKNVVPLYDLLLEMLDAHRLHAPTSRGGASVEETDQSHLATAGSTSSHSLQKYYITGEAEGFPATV

MCF7 [1] = assay: Antiproliferative activity against human MCF7 cells after 5 days by CellTiter-Glo assay; conditions: MCF7, 120 h
Rattus norvegicus [2] = assay: In vivo agonist activity at ERalpha in CD-IGS rat assessed as increase in uterine weight at 60 mg/kg, po for 3 consecutive days measured at 24 hrs post last dose; format: functional, organism-based
[3] = AUC in mouse at 10 mg/kg, po; format: ADME, organism-based; conditions: in vivo
[4] = AUC (0 to 24 hrs) in nude mouse xenografted with tamoxifen-resistant human MCF7 cells at 100 mg/kg, po daily for 28 days measured on day 28 post last dose; format: ADME, organism-based; design: time < 24 hr, dose 100 mg/kg, route oral; conditions: in vivo
Summary of the method: (§1)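 Tamoxifen-resistant MCF-7 xenograft mice carrying subcutaneous 0.72 mg estradiol pellets. Plasma pharmacokinetics sampled on day 28 of the study, at take-down.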

[5] = Cmax in nude mouse xenografted with tamoxifen-resistant human MCF7 cells at 100 mg/kg, po daily for 28 days measured on day 28 post last dose; format: ADME, organism-based; design: dose 100 mg/kg, route oral; conditions: in vivo; summary of the method: as §1
[6] = Clearance in rat at 10 mg/kg, po daily for 3 days measured on day 3 post last dose; format: ADME, organism-based; conditions: in vivo
[7] = Unbound fraction in mouse plasma; format: ADME, cell-free
[8] = Unbound Cmax in nude mouse xenografted with tamoxifen-resistant human MCF7 cells at 100 mg/kg, po daily for 28 days measured on day 28 post last dose; format: ADME, organism-based; conditions: in vivo, 672 h; summary of the method: as §1
Mus musculus = assay: In vivo induction of ERalpha degradation in tumor of nude mouse xenografted with tamoxifen-resistant human MCF7 cells at 100 mg/kg, po daily for 28 days measured on day 28 post last dose; format: functional, organism-based
Summary of the method: (§2)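 Tamoxifen-resistant MCF-7 tumours grown subcutaneously in mice, with estradiol supplied from subcutaneous 0.72 mg estradiol pellets.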

MCF7 [9] = assay: Antitumor activity against tamoxifen-resistant human MCF7 cells xenografted in nude mouse at 100 mg/kg, po daily for 28 days; format: functional, organism-based; summary of the method: as §2
[10] = Oral bioavailability in rat at 10 mg/kg daily for 3 days measured on day 3 post last dose; format: ADME, organism-based; conditions: in vivo
[11] = Unbound AUC (0 to 24 hrs) in nude mouse xenografted with tamoxifen-resistant human MCF7 cells at 100 mg/kg, po daily for 28 days measured on day 28 post last dose; format: ADME, organism-based; conditions: in vivo; summary of the method: as §1
[12] = AUC in rat at 10 mg/kg, po daily for 3 days measured on day 3 post last dose; format: ADME, organism-based; conditions: in vivo
Rattus norvegicus [13] = assay: In vivo inverse agonist activity at ERalpha in CD-IGS rat assessed as decrease in uterine weight at 10 mg/kg, po for 3 consecutive days measured at 24 hrs post last dose; format: functional, organism-based
Summary of the method: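 Rat uterine wet weight assay run in agonist mode, with no ethynyl estradiol added. Oral dosing at 10 mg/kg for 3 days. Uterine weights compared with those of vehicle-treated animals.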

**Q.** With `COC[C@@H]1CCN(CCOc2ccc(C3Oc4ccc(O)cc4C(C)=C3c3cccc(O)c3)cc2)C1` (some centres undefined) as the molecule, how does the pIC50 (Estrogen receptor) read?
**A.** 9.52

**Q.** What about the pIC50 (MCF7 [1]) of the same molecule?
**A.** 9.40

**Q.** With `CC/C(=C(\c1ccccc1)c1ccc(OCCN(C)C)cc1)c1ccccc1` as the molecule, how does the Activity (Rattus norvegicus [2]) read?
**A.** Active

**Q.** With `CC1=C(c2cccc(O)c2)C(c2ccc(OCCN3CC[C@@H](CF)C3)cc2)Oc2ccc(O)cc21` (some centres undefined) as the molecule, how does the pIC50 (Estrogen receptor) read?
**A.** 10.00

**Q.** What about the AUC [3] of the same molecule?
**A.** 40 ng·h/mL

**Q.** What about the pIC50 (MCF7 [1]) of the same molecule?
**A.** 9.70

**Q.** With `CC1=C(c2cccc(O)c2)C(c2ccc(OCCN3CC(CF)C3)cc2)Oc2ccc(O)cc21` (centres undefined) as the molecule, how does the AUC [3] read?
**A.** 160 ng·h/mL

**Q.** And the pIC50 (MCF7 [1])?
**A.** 9.70

**Q.** With `CC1=C(c2cccc(O)c2)C(c2ccc(OCCN3CCC[C@H]3CF)cc2)Oc2ccc(O)cc21` (some centres undefined) as the molecule, how does the pIC50 (Estrogen receptor) read?
**A.** 9.70

**Q.** And the pIC50 (MCF7 [1])?
**A.** 8.85

**Q.** Which AUC at 24 h [4] does the source give for `CC1=C(c2cccc(O)c2)[C@H](c2ccc(OC[C@H](C)N3CC[C@@H](C)C3)cc2)Oc2ccc(O)cc21` here?
**A.** 12000 ng·h/mL

**Q.** And the Cmax [5]?
**A.** 1300 ng/mL

**Q.** What about the CL/F [6] of the same molecule?
**A.** > 60 mL/min/kg

**Q.** And the Fu [7]?
**A.** 1.6%

**Q.** What about the fCmax [8] of the same molecule?
**A.** 0.021 µg/mL

**Q.** What about the Activity (Mus musculus) of the same molecule?
**A.** Active

**Q.** And the Activity (MCF7 [9])?
**A.** inactive

**Q.** What about the bioavailability [10] of the same molecule?
**A.** < 15%

**Q.** And the fAUC [11]?
**A.** 190 ng·h/mL

**Q.** With `CC1=C(c2cccc(O)c2)C(c2ccc(OCCN3CC[C@@H](C#N)C3)cc2)Oc2ccc(O)cc21` (some centres undefined) as the molecule, how does the pIC50 (Estrogen receptor) read?
**A.** 9.10

**Q.** And the pIC50 (MCF7 [1])?
**A.** 8.44

**Q.** With `CC1=C(c2ccc(C#N)cc2)C(c2ccc(OCCN3CC(CF)C3)cc2)Oc2ccc(O)cc21` (centres undefined) as the molecule, how does the pIC50 (Estrogen receptor) read?
**A.** 9.70

**Q.** What about the pIC50 (MCF7 [1]) of the same molecule?
**A.** 9.52

**Q.** What does the source list for `CC1=C(c2cccc(O)c2)C(c2ccc(OCCN3CC[C@@H](C(F)F)C3)cc2)Oc2ccc(O)cc21` (some centres undefined)?
**A.** pIC50 (Estrogen receptor): 9.70; pIC50 (MCF7 [1]): 9.40

**Q.** With `CC1=C(c2ccc(F)cc2)[C@H](c2ccc(OCCN3CC(CF)C3)cc2)Oc2ccc(O)cc21` as the molecule, how does the AUC at 24 h [4] read?
**A.** 21000 ng·h/mL

**Q.** What about the AUC at 72 h [12] of the same molecule?
**A.** 1900 ng·h/mL

**Q.** What about the Cmax [5] of the same molecule?
**A.** 2300 ng/mL

**Q.** And the CL/F [6]?
**A.** 36 mL/min/kg

**Q.** What about the Fu [7] of the same molecule?
**A.** 0.4%

**Q.** And the fCmax [8]?
**A.** 0.009 µg/mL

**Q.** What about the Activity (Rattus norvegicus [13]) of the same molecule?
**A.** Active

**Q.** And the Activity (Mus musculus)?
**A.** Active

**Q.** What about the pIC50 (MCF7 [1]) of the same molecule?
**A.** 9.70

**Q.** What about the Activity (MCF7 [9]) of the same molecule?
**A.** Active

**Q.** What about the bioavailability [10] of the same molecule?
**A.** 42%

**Q.** And the fAUC [11]?
**A.** 80 ng·h/mL

**Q.** With `CC1=C(c2cccc(O)c2)C(c2ccc(OC[C@H](C)N3CC(CF)C3)cc2)Oc2ccc(O)cc21` (some centres undefined) as the molecule, how does the pIC50 (Estrogen receptor) read?
**A.** 9.70

**Q.** And the pIC50 (MCF7 [1])?
**A.** 9.52
